SKN-1 inh – suppressors of acrylamide-induced Pgst-4::GFP reporter in worms, primary screen, SKN-1 inhibitor project, whole organism, uHTS, GFP/RFP fluorescence ratio, strain VP596 | C. elegans VP596 Pgst-4::GFP/RFP ratio, 24 h | inhibition, % at 21.8 µM | actives 0.49% (n = 360,000) | AID 624304, 2012;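 active = interference check ratio from 0.5 to 1.5 plus GFP to RFP signal ratio inhibition reaching or exceeding a fixed threshold, cut at about 30% in these data, passing the limit was not always enough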
GRK2 aptamer HTS – compounds blocking aptamer binding on GRK2 – biochemical, human GRK2, bead flow cytometry, HTS, primary screen | FAM-aptamer displacement from GRK2 | actives 0.59% (n = 330,000) | inhibition of aptamer binding, % at 10 µM;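 active = inhibition of aptamer binding above 40%, roughly 3 SD of noise, on plates passing a quality check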;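 also: median bead fluorescence of bound FAM aptamer so fluorescent compounds give negative values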
Target sequence (P25098 whole entry, looked up): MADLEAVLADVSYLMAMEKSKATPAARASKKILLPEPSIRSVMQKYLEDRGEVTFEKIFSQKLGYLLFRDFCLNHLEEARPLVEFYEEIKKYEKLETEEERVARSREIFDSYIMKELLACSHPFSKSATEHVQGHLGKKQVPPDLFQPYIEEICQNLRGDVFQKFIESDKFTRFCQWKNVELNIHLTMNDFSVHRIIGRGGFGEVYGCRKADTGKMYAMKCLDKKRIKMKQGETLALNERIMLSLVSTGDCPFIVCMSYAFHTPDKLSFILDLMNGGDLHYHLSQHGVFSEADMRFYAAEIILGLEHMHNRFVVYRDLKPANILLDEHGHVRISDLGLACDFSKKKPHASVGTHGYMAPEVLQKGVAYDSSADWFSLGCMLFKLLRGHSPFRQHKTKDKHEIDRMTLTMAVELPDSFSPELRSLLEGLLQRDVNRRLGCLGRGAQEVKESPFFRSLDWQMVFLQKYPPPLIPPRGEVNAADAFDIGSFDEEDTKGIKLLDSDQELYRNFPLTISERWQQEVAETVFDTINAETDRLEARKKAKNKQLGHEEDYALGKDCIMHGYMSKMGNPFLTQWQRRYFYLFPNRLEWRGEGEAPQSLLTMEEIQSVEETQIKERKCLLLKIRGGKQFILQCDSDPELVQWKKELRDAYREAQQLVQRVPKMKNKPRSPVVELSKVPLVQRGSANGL
Rce1 inh – yeast Rce1p protease inhibitors, primary screen, biochemical, fluorescence, cell-free homogeneous; CAAX prenyl protease 2 (Saccharomyces cerevisiae (strain ATCC 204508 / S288c)), Q03530; yeast membranes, quenched prenylated peptide cleavage fluorescence; calls only; actives 0.27% (n = 290,000); AID 2563, 2010;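 active = fall in fluorescence gain of 50% or more versus controls, with final raw signal at or below 3038400; inconclusive = same 50% fall but final raw signal above 3038400; inactive = fall in fluorescence gain under 50%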;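 also: plate controls were neutral control wells for no effect and wells lacking membranes for full effect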
Myeloid diff MLP – induction of myeloid progenitor differentiation, primary screen, cell-based, flow cytometry, MLPCN library; AID 624256, 2012; calls only at 10 µM; actives 1% (n = 360,000); ER-HoxA9 myeloid progenitors, lysozyme-GFP differentiation;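 active = normalized GFP-positive differentiation at or above the plate's own cutoff, the solvent-only control mean plus 3 SD; inconclusive = no clear call, values can overlap the other calls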;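 also: cells exposed to compound for four days before flow analysis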
T cell HTS – modulators of CD8 T cell-vesicle binding, primary screen, mouse 2C CD8+ T cells, flow cytometry; 2C CD8+ T cell-vesicle binding; active compounds read low; response (vesicle binding), % at 7 µM; actives 0.068% (n = 330,000);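 active = response, share of CD8 T cells binding vesicles, and their 90th percentile fluorescence all below set limits, cut at about 80% in these data, passing the limit was not always enough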;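 also: values below 100% mean blocked vesicle binding to the CD8+ T cells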
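Also added: QL9-peptide-loaded Drosophila micro-vesicles bearing Ld, ICAM-1 and B7-1; Test system: purified 2C TCR transgenic mouse naive CD8+ T cells; Measured by: cytometric PE anti-B7-1 and Alexa647 anti-CD8 signals after 1% paraformaldehyde fixation; Timing: binding step 1.5 h, 37 °C, antibody labelling 20 min, ice.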
Rin1 Abl inh – inhibitors of Rin1-Abl protein binding, primary screen, biochemical, TR-FRET. inhibition, % at 7.35 µM. Tyrosine-protein kinase ABL1 (Homo sapiens) + Ras and Rab interactor 1 (Homo sapiens), …. actives 0.4% (n = 360,000); in the data active = inhibition above about 5%, passing the limit was not always enough
GRK2 inh confirm – GRK2 aptamer-displacing inhibitors, retest, confirmation, biochemical, cherry pick 1, bead flow cytometry. shares compounds with GRK2 aptamer HTS. aptamer displacement, % at 10 µM. actives 4% (n = 2,000). AID 504451, 2011. bead-bound GRK2, FAM-aptamer displacement;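 active = aptamer displacement above 40%, near three times the noise of non-fluorescent compounds, on plates passing quality checks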;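 also: negative values mostly reflect intrinsic compound fluorescence rather than true enhancement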
Aptamer quench – fluorescent aptamer quenching in GRK2 counter-screen dose response; shares compounds with GRK2 aptamer HTS; Fluorescent RNA aptamer beads, flow cytometry; active compounds read high; 110 tested, under 10 active; fluorescence change (kMESF span), kMESF (no concentration beside the values);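 active = compounds whose bead fluorescence drops by more than 37 kMESF across the dose range, marking them as dye quenchers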
FAM quench CP1 – aptamer fluorescence quenching in GRK2 counter-screen. shares compounds with GRK2 aptamer HTS. Carboxyfluorescein RNA aptamer on beads, flow cytometry quenching; active compounds read low. fluorescence response (% of DMSO), % at 10 µM. 2,000 tested, under 10 active;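 active = compounds that quench the bead-bound fluorescent RNA probe, cutting fluorescence to under half of the solvent control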;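 also: counterscreen run without GRK2 so only probe quenching by compound is measured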
GRK2 confirm 2 – GRK2 aptamer-displacing inhibitors, hit retest, confirmation, biochemical, cherry pick 2, bead flow cytometry; bead-bound GRK2, FAM-aptamer displacement; inhibition of aptamer binding, % at 10 µM; shares compounds with GRK2 aptamer HTS; 360 tested, under 10 active; AID 504782, 2011;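 active = inhibition of aptamer binding above 40%, about triple the noise seen with nonglowing compounds, on plates passing quality control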;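 also: negative values mostly come from compounds that fluoresce themselves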
FAM quench SP – counter-screen for GRK2 binding hits: quenchers of fluorescent RNA aptamer | shares compounds with GRK2 aptamer HTS | carboxyfluorescein RNA aptamer beads, flow cytometry quenching; active compounds read low | fluorescence response vs DMSO, % at 10 µM | 360 tested, under 10 active | AID 588494;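 active = response vs DMSO under 50%, meaning signal dropped by over half, treated as fluorescence quencher; inconclusive = no clear call, values can overlap the other calls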;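 also: labelled aptamer on streptavidin beads without GRK2 as a quench counter-screen; 100% = bead fluorescence of DMSO wells and lower means quenching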
Active calls of the source: *; i = inactive; ? = inconclusive; . = no result given. This is a sample that favours compounds with a hit; in the whole collection about 2.6% have one here.

SMILES	SKN-1 inh	GRK2 aptamer HTS	Rce1 inh	Myeloid diff MLP	T cell HTS	Rin1 Abl inh	GRK2 inh confirm	FAM quench CP1	others
Cc1ccc(N(CC(=O)Nc2ccccc2-c2ccccc2)S(=O)(=O)c2ccccc2)c(C)c1	9.0	40.0	i	i	162.9	-2.7	-3.5	105.7
C[C@@H]1CN([C@H](C)CO)C(=O)CCCn2nncc2CO[C@H]1CN(C)C(=O)Nc1cccc(Oc2ccccn2)c1	0.2	.	.	i	.	-3.4	.	.
Cc1cccc(NC(=O)COC(=O)c2ccc(S(=O)(=O)N3CCCC3)cc2)c1	-5.9	.	.	i	.	-1.0	.	.
NS(=O)(=O)c1ccc(NC(=O)CCCCC(=O)Nc2ccc(S(N)(=O)=O)cc2)cc1	-0.4	0.0	i	i	188.2	3.0	.	.
O=C(c1ccc(S(=O)(=O)N2CCCC2)cc1)N1CCCCCC1	7.0	1.0	i	i	0.0	-1.5	.	.
Cc1oc(C(=O)O)cc1COc1ccc2c3c(c(=O)oc2c1C)CCC3	-10.3	73.0*	i	i	590.0	-0.2	7.5	104.5
O=[N+]([O-])c1cc(/C=N/Nc2nc3ccccc3[nH]2)c(O)cc1O	.	45.0*	i	.	460.1	.	5.1	111.5
CC(=O)Nc1ccc2c(c1)nc(CCNC(=O)c1ccccc1)n2C	-13.1	57.0*	i	i	790.0	2.0	-0.7	98.9
Cc1ccc2cccc(N=Cc3c(C)[nH]n(-c4ccccc4)c3=O)c2n1	11.4	0.0	i	?	614.3	-1.1	-6.8	98.1
O=C(Nc1ccccc1C(=O)O)c1cccc(C(=O)Nc2ccccc2C(=O)O)c1	5.0	0.0	i	i	170.4	0.7	.	.
CC(Oc1ccccc1Cl)C(=O)Nc1ccccc1C(=O)N1CCOCC1 (centres undefined)	-0.7	0.0	i	i	0.0	-1.0	.	.
S=C(N=Nc1ccccc1)NNc1ccccc1	8.0	42.0*	i	i	153.9	-4.0	-4.5	97.7
C=C(C)CSc1nc2sc3c(c2c(=O)n1-c1ccccc1)CCN(C)C3	16.2	37.0	i	i	208.1	-6.9	1.0	94.6
Cc1cccc(Nc2c([N+](=O)[O-])ccc3nonc23)c1	4.7	4.0	i	i	247.9	-0.2	.	.
O=C(Nc1ccc(Nc2ccccc2)cc1)c1ccccc1	.	100.0*	.	.	410.8	.	5.0	93.4
COc1ccc(CN([C@H](C)CO)S(=O)(=O)N(Cc2ccccc2)[C@H](CO)C(C)C)cc1	0.2	46.0*	.	i	249.8	0.5	-3.1	96.2
CCC(=O)NCCc1nc2cc(NC(=O)Nc3ccccc3)ccc2n1C	7.9	6.0	i	i	i	2.2	-10.0	95.9
O=c1c2ccccc2c(-c2ccccc2)nn1-c1cc(Cl)ccc1[N+](=O)[O-]	17.2	0.0	i	i	592.9	2.0	.	.
Cc1oc2c(CN3CCCCC3)c(O)ccc2c(=O)c1-c1ccc(Br)cc1	27.1	0.0	i	i	110.5	-0.1	.	.
NC(=O)N/N=C/c1ccc([N+](=O)[O-])o1	4.5	5.0	.	i	378.1	-3.2	.	.
CCOC(=O)c1cnc(SC2CC(=O)N(c3ccc(OC)c(OC)c3)C2=O)nc1N (centres undefined)	3.1	45.0*	i	i	277.2	-1.1	-4.1	98.4
COc1cc2ncc(S(=O)(=O)c3ccccc3)c(N3CCCC(C)C3)c2cc1OC (centres undefined)	2.7	0.0	?	?	464.1	-7.2	.	.
CC(C(=O)c1ccc(Br)cc1)[n+]1cccc(NC(=O)c2ccccc2)c1 (centres undefined)	3.8	0.0	i	i	i	0.2	.	.
O=C1CCCc2c1[nH]c1ccccc21	-4.3	0.0	i	i	287.5	4.2	.	.
O=C(NC(c1ccc(-c2ccccc2)cc1)c1cnccn1)C1CCN(Cc2cccc(C(F)(F)F)c2)CC1 (centres undefined)	12.0	.	.	i	.	-5.6	.	.
SMILES	SKN-1 inh	GRK2 aptamer HTS	Rce1 inh	Myeloid diff MLP	T cell HTS	Rin1 Abl inh	GRK2 inh confirm	FAM quench CP1	others
CC(=O)Nc1ccc(S(=O)(=O)NC2(C(F)(F)F)C(=O)Nc3c2c(=O)[nH]c(=O)n3Cc2ccco2)cc1 (centres undefined)	-5.5	4.0	i	i	170.4	0.5	.	.
Fc1ccc(-c2nnc(-c3ccc(Cl)cc3)o2)cc1	25.7	0.0	i	i	432.8	3.5	.	.
N#C/C(=C/c1cn(-c2ccccc2)nc1-c1cccc(OCc2ccccc2)c1)C(=O)NCCCn1ccnc1	14.1	0.0	i	i	205.5	1.2	.	.
CCOC(=O)c1cccc(NC(=O)CNC(=O)C2CCCCC2)c1	-9.9	54.0*	i	i	189.8	4.3	-0.9	96.5
Cc1cccn2c(=O)c3cc(C(=O)NCCN4CCOCC4)c(=N)n(CCN4CCOCC4)c3nc12	0.6	41.0*	i	.	279.4	-3.1	-1.3	97.0
Cc1ccc(NC(=O)CCS(=O)(=O)c2ccc(Br)cc2)nc1	3.2	0.0	i	i	458.6	2.0	0.6	95.7
Cc1cc(N2CCN(C)CC2)nc2ccc(NC(=O)CCC(=O)NCCCOC(C)C)cc12	5.9	93.0*	i	i	199.2	-0.6	-0.1	100.2
NC(=O)CSc1cn(CCNC(=O)c2cccs2)c2ccccc12	4.5	0.0	i	i	748.9	0.7	.	.	GRK2 confirm 2=-17.0;FAM quench SP=101.0
COc1ccc(Cl)cc1S(=O)(=O)N1CCN=C1Cc1ccccc1	2.8	0.0	i	i	226.1	-2.5	.	.
O=C(c1cccc(OC2CCN(Cc3ccc(F)cc3Cl)CC2)c1)N1CCCC1	-5.3	0.0	i	i	0.0	5.6	.	.
Clc1ccc2c(NCc3ccccn3)ccnc2c1	-1.4	0.0	i	i	180.6	0.6	.	.

Screening results as filed in PubChem.
